A selection: hits, their analogues and other compounds. The true share with any hit is near 4.5%.
OX1R antag-1: OX1R (HCRTR1) antagonists, primary screen, fluorescence, CHO/OX1R cells, Fluo-8 calcium, orexin A; Orexin/Hypocretin receptor type 1 (Homo sapiens), O43613; Fluo-8 calcium fluorescence; inhibition, % at 5 µM; 330,000 compounds, 0.43% hits;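 active = inhibition above its plate's threshold, mean inhibition of all tested compounds on the plate plus 3 SD, cut at about 37% in these data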;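 note: 0% = orexin A challenge wells and 100% = SB-334867-A antagonist wells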
Target sequence (O43613 whole entry, looked up): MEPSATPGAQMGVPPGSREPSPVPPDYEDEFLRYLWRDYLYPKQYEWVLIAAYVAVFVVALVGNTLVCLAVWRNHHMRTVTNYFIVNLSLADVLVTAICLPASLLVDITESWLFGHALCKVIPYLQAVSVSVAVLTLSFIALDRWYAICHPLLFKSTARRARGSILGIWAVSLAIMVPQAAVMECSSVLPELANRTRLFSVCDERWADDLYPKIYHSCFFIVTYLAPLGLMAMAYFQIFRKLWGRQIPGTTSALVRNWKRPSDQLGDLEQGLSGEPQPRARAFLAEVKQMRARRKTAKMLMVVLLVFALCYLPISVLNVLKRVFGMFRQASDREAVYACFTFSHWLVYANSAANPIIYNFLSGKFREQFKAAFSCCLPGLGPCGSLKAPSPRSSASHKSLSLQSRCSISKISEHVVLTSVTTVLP
OX1R antag-2: antagonists of human orexin 1 receptor (OX1R); inhibition, % at 6.6 µM; OX1R-expressing cells, FRET antagonist read-out; Orexin/Hypocretin receptor type 1 (Homo sapiens), O43613; 330,000 compounds, 1.8% hits; in the data active = inhibition mostly above about 38%, no sharp cut-off; inactive = mostly below about 40%;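 note: 0% = agonist challenge alone and 100% = reference antagonist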
TAAR1 ag: human TAAR1 agonists, primary screen, Fluo-8 calcium fluorescence, CHO RD-HGA16 cells | Trace amine-associated receptor 1 (Homo sapiens), Q96RJ0 | vehicle wells 0%, saturating PEA agonist 100% | activation, % at 3 µM | 360,000 compounds, 0.99% hits;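 active = activation above the mean activation of all test compounds in the run plus 3 SD, cut at about 38% in these data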
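Benchmarks: low control DMSO, high control PEA (EC100); System: CHO RD-HGA16 cells carrying human TAAR1 plus Gα16; Detection: Fluo-8 fluorescence, 5 s baseline then 140 s kinetic read; Schedule: 17-24 h plating, Fluo-8 75 min 37 °C, 30 min RT; Read-out basis: % activation from peak over basal fluorescence ratio, DMSO-to-PEA scaled.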
CHO parental Ca: ATP-evoked calcium signal inhibitors, parental CHO, primary screen, counter-screen for OX1R antagonist project, cell-based, fluorescence, Fluo-8 calcium dye. parental CHO-K1, ATP-induced calcium, Fluo-8 fluorescence. inhibition, % at 5.6 µM. 330,000 compounds, 0.63% hits. AID 463079, 2010;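 active = inhibition above that plate's mean sample inhibition plus 3 SD, cut at about 26% in these data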;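 note: 0% = ATP-challenged DMSO wells and 100% = DMSO wells without ATP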
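Assay system: parental CHO cells; Read-out basis: percent inhibition of ATP-evoked calcium rise, normalized to controls; Benchmarks: ATP and no-ATP DMSO wells; Compound dosing: single nominal dose of 5.6 µM per compound; Signal: Fluo-8 calcium dye fluorescence; Also added: ATP as calcium-mobilizing challenge; Repeats: singlicate.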
TAAR1 antag: human TAAR1 antagonists, primary screen, Fluo-8 calcium fluorescence, CHO RD-HGA16 cells; inhibition, % at 3 µM; 360,000 compounds, 1.5% hits; AID 624466, 2012; Trace amine-associated receptor 1 (Homo sapiens), Q96RJ0; antagonist;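 active = inhibition above a per-plate cutoff, the mean inhibition of test compounds on that plate plus 3 SD, cut at about 49% in these data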;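 note: 0% = DMSO plus EC80 beta-PEA response and 100% = DMSO alone without agonist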
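Test system: hTAAR1-expressing CHO RD-HGA16 cells, Gα16-coupled; Probe or stimulus: EC80 β-phenethylamine stimulus; Compound dosing: single nominal final test compound concentration of 3 µM; Timing: 140 s kinetic read after compound, 140 s after agonist; Signal: Fluo-8 calcium-sensitive fluorescence; Measure: % inhibition of agonist calcium response; Controls: DMSO and EC80 PEA controls.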
GPR7 antag: GPR7 receptor antagonists, primary screen, cell-based, fluorescence, single concentration | Neuropeptides B/W receptor type 1 (Homo sapiens), P48145 | GPR7-expressing cells, fluorescence antagonist assay | inhibition, % at 4.4 µM | 290,000 compounds, 1.1% hits | AID 1861, 2009; in the data active = inhibition above about 16%, passing the limit was not always enough;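 note: cells stimulated with the agonist NPW; 0% = agonist with vehicle and 100% = vehicle without agonist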
* = called active by the depositor.

CCCNC(=O)Cn1cc(S(=O)(=O)N2CCCC2)c(S(=O)(=O)N2CCCC2)c1 was read as OX1R antag-1 -7.0, OX1R antag-2 -2.1, TAAR1 ag -0.9, CHO parental Ca 0.0, TAAR1 antag 7.4 and GPR7 antag -6.8.
Cc1cccc(C)c1OCC(=O)Nn1c(COc2ccccc2)nc2ccccc2c1=O was read as OX1R antag-1 -8.7, OX1R antag-2 12.6, TAAR1 ag 6.5, CHO parental Ca -8.6, TAAR1 antag 51.1* and GPR7 antag 10.0.
`OC(CNc1nc(-c2cccnc2)nc2ccccc12)c1ccccc1` (centres undefined) gave OX1R antag-1 -19.1, OX1R antag-2 35.5, TAAR1 ag 12.8, CHO parental Ca -11.7, TAAR1 antag 49.0* and GPR7 antag -12.9.
For Cc1nnc(NC(=O)Nc2cccc(Cl)c2)s1 the results were OX1R antag-1 -11.1, OX1R antag-2 35.1, TAAR1 ag 43.4*, CHO parental Ca 4.2, TAAR1 antag 36.0 and GPR7 antag -3.0.
CC(=O)Nc1ccc(Nc2cc(C)nc3c(-c4ccccc4)cnn23)cc1 was read as OX1R antag-1 -14.9, OX1R antag-2 15.5, TAAR1 ag 41.4*, CHO parental Ca -3.5, TAAR1 antag 49.1* and GPR7 antag -2.7.
`COc1ccc(OC)c(NC(=O)CSc2ncnc3c2cnn3-c2ccccc2Cl)c1` gave OX1R antag-1 51.8*, OX1R antag-2 44.6, CHO parental Ca 52.8* and GPR7 antag 1.6.
`CC(C)(C)C(c1nc2ccccc2[nH]1)n1c(-c2ccsc2)nc2ccccc21` (centres undefined) gave TAAR1 ag -1.8 and TAAR1 antag -20.2.
For C/C(=N\NC(=O)c1cc(O)ccc1O)c1cccc(NC(=O)c2ccc(Cl)cc2)c1 the results were OX1R antag-1 -26.9, OX1R antag-2 22.2, TAAR1 ag 5.3, CHO parental Ca -7.3, TAAR1 antag 51.3* and GPR7 antag 3.5.
Screening Cc1cccc(NC(=O)Cc2ccc(F)cc2)c1 returned OX1R antag-1 -3.0, OX1R antag-2 6.6, TAAR1 ag 10.2, CHO parental Ca -8.8, TAAR1 antag -0.8 and GPR7 antag 10.6.
Screening O=C(N/C(=C/c1ccc(Br)cc1)C(=O)N1CCCCC1)c1ccccc1F returned OX1R antag-1 -27.5, OX1R antag-2 23.7, TAAR1 ag -0.9, CHO parental Ca -18.9, TAAR1 antag -24.5 and GPR7 antag -1.7.
`O=C(CNC(=O)c1ccccc1)OCc1nnc(-c2ccccc2)o1` gave OX1R antag-1 -26.8, OX1R antag-2 7.1, TAAR1 ag 0.4, CHO parental Ca 12.6 and TAAR1 antag 15.8.
`O=C(CCC(=O)c1ccc(F)cc1)OCc1nnc(-c2ccc([N+](=O)[O-])cc2)o1` gave OX1R antag-1 -1.5, OX1R antag-2 41.2*, TAAR1 ag -0.5, CHO parental Ca -8.9 and TAAR1 antag -2.6.
For CC(C)COc1ccc(/C(=N/O)c2ccccc2)cc1 the results were OX1R antag-1 26.1, OX1R antag-2 5.9, TAAR1 ag 11.2, CHO parental Ca 32.9*, TAAR1 antag 13.4 and GPR7 antag -7.4.
Cc1[nH]c2ccccc2c1C(=O)CSc1ccc(Cl)cc1 was read as OX1R antag-1 8.7, OX1R antag-2 12.2, TAAR1 ag 10.3, CHO parental Ca 18.1, TAAR1 antag 39.5 and GPR7 antag -18.1.
`CCOc1ccc(NC(=O)CN(C)CC(=O)Nc2ccc(F)c(F)c2F)cc1OCC` gave OX1R antag-1 -21.1, OX1R antag-2 14.2, TAAR1 ag 0.1, CHO parental Ca 3.0, TAAR1 antag -13.4 and GPR7 antag 1.5.
Screening Cc1cccc(S(=O)(=O)Nc2ccc(-c3ccc4nncn4n3)cc2)c1 returned OX1R antag-1 -8.6, OX1R antag-2 23.0, TAAR1 ag 1.5, CHO parental Ca -3.0 and TAAR1 antag -3.2.
`COc1ccccc1Nc1ccc(NC(=O)c2cccc([N+](=O)[O-])c2C)cc1` gave OX1R antag-1 -2.7, OX1R antag-2 7.5, TAAR1 ag -0.7, CHO parental Ca -7.9, TAAR1 antag 51.4* and GPR7 antag 6.5.
For COc1ccc(NC(=O)[C@@H]2CC=C[C@@H]3CCN(Cc4ccccc4)C(=O)[C@@H]32)cc1 the results were OX1R antag-1 -9.8, OX1R antag-2 41.2, TAAR1 ag 9.4, CHO parental Ca -15.7 and TAAR1 antag 6.3.
Cc1ccc(NC(=O)CCSc2nnnn2-c2ccc3c(c2)OCO3)cc1C was read as OX1R antag-1 -18.9, OX1R antag-2 70.6*, TAAR1 ag -0.7, CHO parental Ca -7.7, TAAR1 antag 8.6 and GPR7 antag -15.0.
Cc1[nH]c2ccccc2c1CN1CCC(Cc2ccccc2)CC1 was read as OX1R antag-1 -15.0, OX1R antag-2 21.4, TAAR1 ag 40.6*, CHO parental Ca -7.4, TAAR1 antag 6.7 and GPR7 antag 3.9.
CC(NC(=O)CCNS(=O)(=O)c1cccc2nsnc12)c1ccccc1 (centres undefined) was read as OX1R antag-1 -9.3, OX1R antag-2 68.6*, TAAR1 ag 1.3, CHO parental Ca -12.0, TAAR1 antag -32.2 and GPR7 antag -6.3.
`CC1=NNC(=O)/C1=C\c1cn(-c2ccccc2)nc1-c1ccccc1` gave OX1R antag-1 96.4*, OX1R antag-2 19.2, TAAR1 ag 30.8, CHO parental Ca 92.5*, TAAR1 antag 60.8* and GPR7 antag 55.4*.
For CCCN1CCN(C(=O)c2ccc3[nH]c(C)c(C)c3c2)CC1 the results were TAAR1 ag 3.6 and TAAR1 antag -34.6.
For c1csc(CCNc2ncnc3sc4c(c23)CCC4)c1 the results were OX1R antag-1 -25.7, OX1R antag-2 58.7*, TAAR1 ag -3.4, CHO parental Ca 58.2* and TAAR1 antag 18.5.
`COc1ccc(/C=C/C(=O)NC(=S)Nc2ccccc2)cc1OC` gave OX1R antag-1 -16.4, OX1R antag-2 1.8, TAAR1 ag 1.2, CHO parental Ca -3.7, TAAR1 antag 10.8 and GPR7 antag -7.2.
For Cc1ccc(CCNC(=O)CCS(=O)(=O)c2ccc3c(c2)oc(=O)n3C)cc1 the results were OX1R antag-1 -28.7, OX1R antag-2 3.2, TAAR1 ag 3.3, CHO parental Ca -18.8, TAAR1 antag -29.2 and GPR7 antag 8.3.
COc1ccc(Cn2c(N)c(C#N)c3nc4ccccc4nc32)cc1 was read as OX1R antag-1 27.6, OX1R antag-2 21.9, TAAR1 ag 10.9, CHO parental Ca -10.7, TAAR1 antag 9.8 and GPR7 antag 18.0.
`NC(c1csc(Nc2nccc(C(F)(F)F)n2)n1)C1CCCCC1` (centres undefined) gave TAAR1 ag 44.3* and TAAR1 antag 29.8.

Assay outcomes (PubChem BioAssay)
